These results are taken from ChEMBL document CHEMBL1122411 (J Med Chem, 1983).

Each structure is given as a SMILES string. Values joined by “and” are separate entries in the source; they are usually repeats but may differ in a detail not shown here. Equal values may be shown once.

As usually defined, the ILS is how much longer treated animals lived than controls. Low readings indicate little gain in survival, high ones much gain in survival.

Assay [1] has as its system Mus musculus. The assay can be described thus: Weight change on day 7 in L1210 Lymphoid Leukemia in mice at a dose of 10 mg/kg/day (qd x5). The assay is classed as functional.
Assay [2] concerns Mus musculus. Description: Weight change on day 7 in L1210 Lymphoid Leukemia in mice at a dose of 6 mg/kg/day (qdX9). The assay is classed as functional. The method in brief: (§1)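 Male B6D2F1J mice (20–25 g) were inoculated i.p. with 10⁵ L1210 ascites cells on day 0 and randomized into groups of 5. Drug in water at pH 7.5–8.0 was given i.p. daily for 9 days (qd×9) from day 1. Animals were weighed after 7 days, and the % body-weight change was recorded under a standard NCI protocol.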

For assay [3], the species on record is Mus musculus. The assay can be described thus: Toxicity in mice after 17-22 days at a dose of; value is 20/9. Format: functional.
For assay [4], the system named is Mus musculus. Description: Weight change on day 7 in L1210 Lymphoid Leukemia in mice at a dose of 0.25 mg/kg/day (b.i.d. x10). Format: functional. The method in brief:
(§2)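 Male B6D2F₁J mice (20–25 g) bearing ip L1210 ascites (10⁵ cells, day 0) were used, 5 per group. Drug was given ip in water at pH 7.5–8.0 from day 1 on q2d×5, qd×9 or b.i.d.×10 schedules. Animals were weighed after 7 days and percent weight change recorded.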

Assay [5] has as its system Mus musculus. Description: Weight change on day 7 in L1210 Lymphoid Leukemia in mice at a dose of 0.75 mg/kg/day (b.i.d. x10). The assay is classed as functional. A digest of the protocol:
as §2

The species entered for assay [6] is Mus musculus. The assay can be described thus: Percentage increase in life span after 17-22 days. The assay is classed as functional. The method in brief:
(§3)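 Male B6D2F1J mice (20–25 g), randomized after i.p. inoculation with 10^5 L1210 ascitic leukemia cells on day 0. Drug in water, pH 7.5–8.0, given i.p. on a q2d×5, qd×9 (from day 1) or b.i.d.×10 schedule; 5 mice per group. %ILS = [(T/C) − 1]100 from median survival days of treated versus control mice. Range is survival days.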

In assay [7] the test system is L1210. Description: cytotoxicity against L1210 cells. Format: functional. The conditions noted are these: Mus musculus, read-out: ID50 (the source's name).
The subject of assay [8] is Mus musculus. The assay can be described thus: Weight change on day 7 in L1210 Lymphoid Leukemia in mice at a dose of 4 mg/kg/day (qdX9). The assay is classed as functional. The method in brief:
as §2

In assay [9] the test system is Mus musculus. The assay can be described thus: Toxicity in mice after 11-22 days at a dose of 6 mg/kg/day; value is 21/9. The assay is classed as functional.
The subject of assay [10] is Mus musculus. The assay can be described thus: Toxicity in mice after 14-18 days at a dose of 2 mg/kg/day; value is 16/9. Format: functional.
Assay [11] has as its system Mus musculus. The assay can be described thus: Toxicity in mice after 15-17 days at a dose of 0.5 mg/kg/day; value is 16/8. The assay is classed as functional.
Assay [12] concerns Mus musculus. Description: Toxicity in mice after 14-18 days at a dose of 10 mg/kg/day; value is 17/9. The assay is classed as functional.
Assay [13] is filed under the species Mus musculus. The assay can be described thus: 1Percentage increase in life span after 12-15 days. The assay is classed as functional. A digest of the protocol:
as §3

Assay [14] deals with Mus musculus. Description: Weight change on day 7 in L1210 Lymphoid Leukemia in mice at a dose of 2 mg/kg/day (qdx9). The assay is classed as functional. The method in brief: as §2
The species named for assay [15] is Mus musculus. The assay can be described thus: Percentage increase in life span after 11-22 days. Format: functional. The method in brief:
as §3

The subject of assay [16] is Mus musculus. Description: Weight change on day 7 in L1210 Lymphoid Leukemia in mice at a dose of 0.5 mg/kg/day (b.i.d. x10). Format: functional. A digest of the protocol:
as §2

In assay [17] the test system is Mus musculus. The assay can be described thus: Toxicity in mice after 15-17 days at a dose of 0.75 mg/kg/day; value is 17/8. Format: functional.
Assay [18] deals with Mus musculus. Description: Weight change on day 7 in L1210 Lymphoid Leukemia in mice at a dose of 15 mg/kg/day (qd x5). The conditions noted are these: in the assay text read “q2dx5” for “qdx5”. The assay is classed as functional. A digest of the protocol: as §2
The species entered for assay [19] is Mus musculus. Description: Percentage increase in life span after 14-18d ays. The assay is classed as functional. A digest of the protocol:
as §3

Assay [20] deals with Mus musculus. The assay can be described thus: Toxicity in mice after 12-15 days at a dose of 0.25 mg/kg/day; value is 13/8. Format: functional.
The species named for assay [21] is Mus musculus. Description: Percentage increase in life span after 12-19 days. Format: functional. The method in brief: as §3
Assay [22] has as its system Mus musculus. Description: Toxicity in mice after 12-19 days at a dose of 4 mg/kg/day; value is 17/9. Format: functional.
Assay [23] has as its system Mus musculus. The assay can be described thus: Weight change on day 7 in L1210 Lymphoid Leukemia in mice at a dose of 30 mg/kg/day (qdx9). The assay is classed as functional. The method in brief:
as §2

The species named for assay [24] is Mus musculus. The assay can be described thus: Percentage increase in life span after 12-15 days. Format: functional. A digest of the protocol: as §3
Assay [25] relates to Mus musculus. Description: Weight change on day 7 in L1210 Lymphoid Leukemia in mice at a dose of 40 mg/kg/day (qdx9). The assay is classed as functional. The method in brief:
as §1

The subject of assay [26] is Mus musculus. The assay can be described thus: Toxicity in mice after 15-17 days at a dose of 20 mg/kg/day; value is 16/9. The assay is classed as functional.
For assay [27], the species on record is Mus musculus. The assay can be described thus: Percentage increase in life span after 17-18 days. The assay is classed as functional. The method in brief:
as §3

The species entered for assay [28] is Mus musculus. The assay can be described thus: Percentage increase in life span after 13-20 days. The assay is classed as functional. The method in brief: as §3
Assay [29] has as its system Mus musculus. The assay can be described thus: Weight change on day 7 in L1210 Lymphoid Leukemia in mice at a dose of 10 mg/kg/day (qd x9). Format: functional. A digest of the protocol:
as §2

Assay [30] addresses T1, Dihydrofolate reductase (Mus musculus) (UniProt P00375).
T1 sequence (whole entry): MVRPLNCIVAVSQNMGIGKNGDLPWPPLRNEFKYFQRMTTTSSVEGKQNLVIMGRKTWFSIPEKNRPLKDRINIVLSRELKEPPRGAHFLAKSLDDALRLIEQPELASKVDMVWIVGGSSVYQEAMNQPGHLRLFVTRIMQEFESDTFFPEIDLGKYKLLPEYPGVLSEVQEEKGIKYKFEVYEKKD
Description: Binding affinity to Dihydrofolate reductase of L1210/R71 using spectrophotometric assay. A digest of the protocol: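 The enzyme was isolated from MTX-resistant L1210/R71 cultured cells and purified on MTX-agarose. The assay measured ΔA340 at 22 °C in 0.1 M Tris, pH 7.0, with 62 nM enzyme. Enzyme was preincubated 2 min with inhibitor and NADPH, and dihydrofolate was then added to start the reaction. ID₅₀ determined.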

Assay [31] deals with L1210. The assay can be described thus: Cytotoxicity against L1210 cells. The assay is classed as functional. As to conditions: Mus musculus, read-out: ID50 (the source's name).
In assay [32] the test system is Mus musculus. The assay can be described thus: Toxicity in mice after 13-20 days at a dose of 40 mg/kg/day; value is 19/9. Format: functional.
The test system of assay [33] is Mus musculus. Description: Toxicity in mice after 17-18 days at a dose of 30 mg/kg/day; value is 17/9. The assay is classed as functional.
Assay [34] concerns Mus musculus. Description: Toxicity in mice after 12-15 days at a dose of 10 mg/kg/day; value is 13/9. Format: functional.
The test system of assay [35] is Mus musculus. The assay can be described thus: Weight change on day 7 in L1210 Lymphoid Leukemia in mice at a dose of 20 mg/kg/day (qdx9). Format: functional. The method in brief: as §2
Assay [36] is filed under the species Mus musculus. Description: Percentage increase in life span after 15-17 days. Format: functional. A digest of the protocol: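 Male B6D2F1J mice (20–25 g) were inoculated i.p. with 10⁵ L1210 ascitic leukemia cells on day 0 and randomized into groups of 5. Drug in water at pH 7.5–8.0 was given i.p. from day 1 on qd×9, q2d×5 or b.i.d.×10 schedules. Weight change was recorded at day 7. %ILS = [(T/C) − 1]100, using median survival days; ≥25% counts as significant.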

With `CN(Cc1cnc2nc(N)nc(N)c2n1)c1ccc(C(=O)N[C@@H](CCC(=O)O)C(=O)O)cc1` [METHOTREXATE], the Weight change is 11% in the assay with Mus musculus [1]; -2% in the assay on Mus musculus [2]; 1% in the assay on Mus musculus [4]; 3% in the assay with Mus musculus [5]; -2% with Mus musculus [8]; 6% with Mus musculus [14]. Besides, the Weight change stood at 1% with Mus musculus [16] and 8% in the assay with Mus musculus [18]. In addition, the T/C in the assay filed under Mus musculus [3] amounted to 20; in the assay with Mus musculus [9], 21; in the assay with Mus musculus [10], 16; in the assay with Mus musculus [11], 16; in the assay on Mus musculus [12], 17; in the assay with Mus musculus [17], 17. For the same compound, the T/C was 13 with Mus musculus [20] and 17 in the assay on Mus musculus [22]. Moreover, the ILS in the assay filed under Mus musculus [6] was 122%; in the assay listed under Mus musculus [13], 63%; in the assay filed under Mus musculus [15], 133%; in the assay filed under Mus musculus [19], 89% and 78%; in the assay listed under Mus musculus [21] it was 89%. Further, the IC50 in the assay with L1210 [7] was found to be 0.02 µM.

In the case of `CN(Cc1cnc2nc(N)nc(N)c2n1)c1ccc(C(=O)NC(CCCCCC(=O)O)C(=O)O)cc1` (stereo unspecified), the Weight change with Mus musculus [23] was 9%; in the assay on Mus musculus [25], 6%; in the assay on Mus musculus [29] it was 11%; in the assay with Mus musculus [35], 7%. For the same compound, the increase in life span (ILS) is on record as 44% in the assay filed under Mus musculus [24], 89% in the assay listed under Mus musculus [27], 111% in the assay filed under Mus musculus [28] and 78% in the assay listed under Mus musculus [36]. The T/C in the assay with Mus musculus [26] is reported as 16; with Mus musculus [32], 19; in the assay on Mus musculus [33], 17; in the assay with Mus musculus [34], 13. Also, the ID50 in assay [30] came to 0.035 µM. The IC50 with L1210 [31] was 0.0063 µM.
